ChEMBL document CHEMBL1141192 (J Med Chem, 2005)
In brackets after ≈: the same amount, converted by molar mass.

How the values were obtained:
[1] = Solubility in water at pH 7.4
Adenosine kinase = Adenosine kinase (Homo sapiens, UniProt P55263); assay: Inhibitory activity against recombinant human adenosine kinase
Rattus norvegicus [2] = assay: Inhibition of the licking and biting response at 20 mg/kg, po in rat by formalin paw antinociceptive assay; type: functional; details: Sprague-Dawley
Method in brief: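 Screening: fasted male SD rats (105–115 g), three per compound, 20 mg/kg po in 0.1% MC 15 min before 2% formalin (50 μL s.c., right hindpaw). Licking/biting scored 5 s per 30 s; percent inhibition reported for 2nd phase (15–30 min); positive control 5 mg/kg po each run.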

Rattus norvegicus [3] = species: Rattus norvegicus; assay: Rotarod test in rat at 5 hrs; type: functional; details: Sprague-Dawley
Method in brief: (§1)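 Fasted male SD rats (94–104 g), n = 6 per dose group, given 10–300 mg/kg po in 0.1% MC after training on a 5 rpm rotorod; walking time recorded at 0, 0.5, 1, 2 and 5 h post-dose, 150 s cutoff.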

Rattus norvegicus [4] = assay: Hyperalgesia in male SD rat administered 1 hr before carrageenan injection, analgesia tested at 5 hrs; type: functional, Sprague-Dawley
Method in brief: (§2)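 Fasted male SD rats (94–118 g); compound suspended in 0.1% MC, given orally at 1, 3 and 10 mg/kg either 1 h before (prophylactic) or 2 h after (therapeutic) intraplantar carrageenan (1%, 100 μL/paw). Mechanical threshold read by Randall-Selitto analgesimeter at 3, 4, 5 and 6 h post-carrageenan.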

Rattus norvegicus [5] = species: Rattus norvegicus; assay: Rotarod test in rat at 0.5 hrs; type: functional; details: Sprague-Dawley; method in brief: as §1
Rattus norvegicus [6] = assay: Hyperalgesia in male SD rat administered 2 hrs after carrageenan injection, analgesia tested at 6 hrs; type: functional, Sprague-Dawley; method in brief: as §2
[7] = Time taken to achieve maximum concentration in dog at 3 mg/kg, po; type: ADME, organism-based, Canis lupus familiaris; design: dose 3 mg/kg, route oral; details: in vivo
Method in brief: (§3)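 Compound at 3 mg/kg in 0.1% MC given po or iv to rats or dogs; plasma sampled at 0.25, 0.5, 1, 2, 4, 8 and 24 h; drug levels measured by HPLC.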

[8] = Oral bioavailability in rat at 3 mg/kg, po; type: ADME, organism-based; details: in vivo; method in brief: as §3
[9] = Clearance in rat at 3 mg/kg, po; type: ADME, organism-based; design: dose 3 mg/kg, route oral; details: in vivo; method in brief: as §3
[10] = Half life in dog at 3 mg/kg, po; type: ADME, organism-based, Canis lupus familiaris; design: dose 3 mg/kg, route oral; details: in vivo; method in brief: as §3
[11] = AUC (0-24) in dog at 3 mg/kg, po; type: ADME, organism-based, Canis lupus familiaris; design: time < 24 hr, dose 3 mg/kg, route oral; details: plasma
[12] = Time taken to achieve maximum concentration in rat at 3 mg/kg, po; type: ADME, organism-based; design: dose 3 mg/kg, route oral; details: in vivo; method in brief: as §3
[13] = Maximum concentration in rat at 3 mg/kg, po; type: ADME, organism-based; design: dose 3 mg/kg, route oral; details: in vivo; method in brief: as §3
[14] = Half life at late phase in rat at 3 mg/kg, po; type: ADME, organism-based; design: dose 3 mg/kg, route oral; details: in vivo; method in brief: as §3
[15] = Metabolic stability by incubation with human liver microsomes; type: ADME, Microsome
Rattus norvegicus [16] = assay: Volume of distribution in rat at 3 mg/kg, po; type: ADME, organism-based; design: dose 3 mg/kg, route oral; details: in vivo; method in brief: as §3
Rattus norvegicus [17] = assay: Hyperalgesia in male SD rat administered 2 hrs after carrageenan injection, analgesia tested at 3 hrs; type: functional; details: Sprague-Dawley; method in brief: as §2
Rattus norvegicus [18] = assay: Hyperalgesia in male SD rat administered 1 hr before carrageenan injection, analgesia tested at 3 hrs; type: functional; details: Sprague-Dawley; method in brief: as §2
Rattus norvegicus [19] = assay: Hyperalgesia in male SD rat administered 1 hr before carrageenan injection, analgesia tested at 4 hrs; type: functional; details: Sprague-Dawley; method in brief: as §2
[20] = Half life at early phase in rat at 3 mg/kg, po; type: ADME, organism-based; design: dose 3 mg/kg, route oral; details: in vivo; method in brief: as §3
[21] = Maximum concentration in dog at 3 mg/kg, po; type: ADME, organism-based, Canis lupus familiaris; design: dose 3 mg/kg, route oral; details: in vivo; method in brief: as §3
Rattus norvegicus [22] = species: Rattus norvegicus; assay: Rotarod test in rat at 1 hr; type: functional; details: Sprague-Dawley; method in brief: as §1
[23] = Clearance in dog at 3 mg/kg, po; type: ADME, organism-based, Canis lupus familiaris; design: dose 3 mg/kg, route oral; details: in vivo; method in brief: as §3
[24] = AUC (0-24) in rat at 3 mg/kg, po; type: ADME, organism-based; design: time < 24 hr, dose 3 mg/kg, route oral; details: plasma
Rattus norvegicus [25] = assay: Hyperalgesia in male SD rat administered 2 hrs after carrageenan injection, analgesia tested at 5 hrs; type: functional; details: Sprague-Dawley; method in brief: as §2
Rattus norvegicus [26] = species: Rattus norvegicus; assay: Inhibition of formalin induced paw pain in male SD rat; type: functional; details: Sprague-Dawley
Method in brief: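 Fasted male SD rats (4 weeks, 105–115 g), six per dose group; compound in 0.1% MC po at 0.3, 1, 3 and 10 mg/kg, 15 min before 50 μL of 2% formalin s.c. into right hindpaw plantar surface.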

Rattus norvegicus [27] = assay: Toxicity in rat liver administered at 75 umol/kg, iv; type: organism-based; details: in vivo
Method in brief: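 Three male rats given 75 μmol/kg total iv in 75:25 PEG-400/saline as two 40-min infusions 12 h apart; serum taken 24 h after first infusion for bilirubin, SGOT, SGPT, creatine, GGT, albumin, glucose, BUN and ALP.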

Callitrichinae = assay: Bradykinin-induced licking in male marmoset monkey; type: functional, Callithrix jacchus
Method in brief: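 Male marmosets (293–359 g), 4–6 per group, individually housed; dosed po at 0.1, 1.0 and 10 mg/kg in 0.1% MC (vehicle control). 60 min post-dose, 100 μL of 1 mM bradykinin in saline injected i.pl. into foot pad. Response scored 0–3 every 15 s for 15 min from video; ataxia, sedation, emesis monitored. Alternate foot pads, 2-week intervals.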

Rattus norvegicus [28] = species: Rattus norvegicus; assay: Rotarod test in rat at 2 hrs; type: functional; details: Sprague-Dawley; method in brief: as §1
Rattus norvegicus [29] = assay: Hyperalgesia in male SD rat administered 2 hrs after carrageenan injection, analgesia tested at 4 hrs; type: functional; details: Sprague-Dawley; method in brief: as §2
Canis familiaris = assay: Volume of distribution in dog at 3 mg/kg, po; type: ADME, organism-based, Canis lupus familiaris; design: dose 3 mg/kg, route oral; details: in vivo; method in brief: as §3

Sequence of Adenosine kinase (P55263 whole entry): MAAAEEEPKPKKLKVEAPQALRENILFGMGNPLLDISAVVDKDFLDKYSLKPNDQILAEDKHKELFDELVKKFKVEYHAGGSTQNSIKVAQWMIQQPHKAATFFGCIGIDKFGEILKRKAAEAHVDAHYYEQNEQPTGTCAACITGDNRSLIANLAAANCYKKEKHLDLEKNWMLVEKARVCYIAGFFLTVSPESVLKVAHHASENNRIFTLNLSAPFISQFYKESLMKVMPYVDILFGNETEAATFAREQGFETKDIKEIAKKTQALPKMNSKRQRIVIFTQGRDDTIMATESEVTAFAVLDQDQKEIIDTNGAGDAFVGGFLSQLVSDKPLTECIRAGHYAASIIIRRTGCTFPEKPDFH

CC(C)NC(=O)CNc1ncnc2c1c(-c1ccccc1)cn2[C@@H]1O[C@H](C)[C@@H](O)[C@H]1O
solubility [1]: 26 µg/mL (≈ 61.1 µM) | IC50 (Adenosine kinase): 25 nM | inhibition in vivo at 20 mg/kg (Rattus norvegicus [2]): 74%

C[C@H]1O[C@@H](n2cc(-c3ccccc3)c3c(NC/C(S)=N\C4CC4)ncnc32)[C@H](O)[C@@H]1O
solubility [1]: 8 µg/mL (≈ 18.2 µM) | IC50 (Adenosine kinase): 0.5 nM | inhibition in vivo at 20 mg/kg (Rattus norvegicus [2]): 22%

O=C(CNc1ncnc2c1c(-c1ccccc1)cn2[C@@H]1OC[C@@H](O)[C@H]1O)NC1CC1
solubility [1]: 280 µg/mL (≈ 684 µM) | IC50 (Adenosine kinase): 20 nM | inhibition in vivo at 20 mg/kg (Rattus norvegicus [2]): 17%

O=C(CNc1ncnc2c1c(-c1ccccc1)cn2COCCO)Nc1ccc(Cl)cc1
solubility [1]: < 0.05 µg/mL | IC50 (Adenosine kinase): 60 nM | inhibition in vivo at 20 mg/kg (Rattus norvegicus [2]): 31%

C[C@H]1O[C@@H](n2cc(-c3ccccc3)c3c(NCC(=O)NCCCO)ncnc32)[C@H](O)[C@@H]1O
solubility [1]: 650 µg/mL (≈ 1470 µM) | IC50 (Adenosine kinase): 16 nM | inhibition in vivo at 20 mg/kg (Rattus norvegicus [2]): 4%

C[C@H]1O[C@@H](n2cc(-c3ccccc3)c3c(NCC(=O)Nc4ccc(Cl)cc4)ncnc32)[C@H](O)[C@@H]1O
solubility [1]: < 0.05 µg/mL | IC50 (Adenosine kinase): 0.2 nM | inhibition in vivo at 20 mg/kg (Rattus norvegicus [2]): 62%

C[C@H]1O[C@@H](n2cc(-c3ccccc3)c3c(NCC(=O)NCCCN(C)C)ncnc32)[C@H](O)[C@@H]1O
solubility [1]: > 1000 µg/mL | IC50 (Adenosine kinase): 145 nM | inhibition in vivo at 20 mg/kg (Rattus norvegicus [2]): 22%

CCN(CC)CCNC(=O)CNc1ncnc2c1c(-c1ccccc1)cn2[C@@H]1O[C@H](C)[C@@H](O)[C@H]1O
solubility [1]: > 1000 µg/mL | IC50 (Adenosine kinase): 210 nM | inhibition in vivo at 20 mg/kg (Rattus norvegicus [2]): 11%

C[C@H]1O[C@@H](n2nc(-c3ccccc3)c3c(NCC(=O)NC4CC4)ncnc32)[C@H](O)[C@@H]1O
solubility [1]: 620 µg/mL (≈ 1460 µM) | IC50 (Adenosine kinase): 6 nM | inhibition in vivo at 20 mg/kg (Rattus norvegicus [2]): 7%

CNC(=O)CNc1ncnc2c1c(-c1ccccc1)cn2[C@@H]1O[C@H](C)[C@@H](O)[C@H]1O
solubility [1]: 240 µg/mL (≈ 604 µM) | IC50 (Adenosine kinase): 0.8 nM | inhibition in vivo at 20 mg/kg (Rattus norvegicus [2]): 35%

C[C@H]1O[C@@H](n2cc(-c3ccccc3)c3c(NCC(=O)NCC4CC4)ncnc32)[C@H](O)[C@@H]1O
solubility [1]: 12 µg/mL (≈ 27.4 µM) | IC50 (Adenosine kinase): 6 nM | inhibition in vivo at 20 mg/kg (Rattus norvegicus [2]): 42%

CCONC(=O)CNc1ncnc2c1c(-c1ccccc1)cn2[C@@H]1O[C@H](C)[C@@H](O)[C@H]1O
solubility [1]: 535 µg/mL (≈ 1250 µM) | IC50 (Adenosine kinase): 5 nM | inhibition in vivo at 20 mg/kg (Rattus norvegicus [2]): 0%

O=C(CNc1ncnc2c1c(-c1ccccc1)nn2[C@@H]1O[C@H](CO)[C@@H](O)[C@H]1O)NC1CC1
solubility [1]: 370 µg/mL (≈ 840 µM) | IC50 (Adenosine kinase): 10 nM | inhibition in vivo at 20 mg/kg (Rattus norvegicus [2]): 6%

CCCNC(=O)CNc1ncnc2c1c(-c1ccccc1)cn2[C@@H]1O[C@H](C)[C@@H](O)[C@H]1O
solubility [1]: 38 µg/mL (≈ 89.3 µM) | IC50 (Adenosine kinase): 7 nM | inhibition in vivo at 20 mg/kg (Rattus norvegicus [2]): 41%

CC(C)CNC(=O)CNc1ncnc2c1c(-c1ccccc1)cn2[C@@H]1O[C@H](C)[C@@H](O)[C@H]1O
solubility [1]: 7 µg/mL (≈ 15.9 µM) | IC50 (Adenosine kinase): 4 nM | inhibition in vivo at 20 mg/kg (Rattus norvegicus [2]): 16%

COCCNC(=O)CNc1ncnc2c1c(-c1ccccc1)cn2[C@@H]1O[C@H](C)[C@@H](O)[C@H]1O
solubility [1]: 230 µg/mL (≈ 521 µM) | IC50 (Adenosine kinase): 38 nM | inhibition in vivo at 20 mg/kg (Rattus norvegicus [2]): 44%

C[C@H]1O[C@@H](n2cc(-c3ccccc3)c3c(NCC(=O)Nc4ccccc4)ncnc32)[C@H](O)[C@@H]1O
solubility [1]: < 0.05 µg/mL | IC50 (Adenosine kinase): 0.5 nM | inhibition in vivo at 20 mg/kg (Rattus norvegicus [2]): 62%

C[C@H]1O[C@@H](n2cc(-c3ccccc3)c3c(NCC(=O)NC4CC4)ncnc32)[C@H](O)[C@@H]1O
ED50 (Rattus norvegicus [3]): 62 mg/kg | Inhibition (Rattus norvegicus [4]): <50% | ED50 (Rattus norvegicus [5]): > 300 mg/kg | Inhibition (Rattus norvegicus [6]): <50% | Tmax [7]: 0.3 h | bioavailability [8]: 128% | CL/F [9]: 56.7 mL/min/kg | half-life [10]: 2 h | AUC at 24 h [11]: 1490 ng·h/mL | Tmax [12]: 0.3 h | Cmax [13]: 660 ng/mL | half-life [14]: 5.2 h | half-life [15]: 3.3 h | solubility [1]: 32 µg/mL (≈ 75.6 µM) | Vdss (Rattus norvegicus [16]): 3.3 L/kg | ED50 (Rattus norvegicus [17]): 1.6 mg/kg | ED50 (Rattus norvegicus [18]): 2.6 mg/kg | ED50 (Rattus norvegicus [19]): 3.8 mg/kg | half-life [20]: 0.3 h | Cmax [21]: 518 ng/mL | ED50 (Rattus norvegicus [22]): > 300 mg/kg | CL/F [23]: 35 mL/min/kg | AUC at 24 h [24]: 981 ng·h/mL | ED50 (Rattus norvegicus [25]): 6.5 mg/kg | ED50 (Rattus norvegicus [26]): 2.5 mg/kg | Activity (Rattus norvegicus [27]): Non-toxic | ED50 (Callitrichinae): 0.9 mg/kg | ED50 (Rattus norvegicus [28]): 102 mg/kg | ED50 (Rattus norvegicus [29]): 4.1 mg/kg | IC50 (Adenosine kinase): 3 nM | inhibition in vivo at 20 mg/kg (Rattus norvegicus [2]): 66% | Vdss (Canis familiaris): 6.3 L/kg

C[C@H]1O[C@@H](n2cc(-c3ccccc3)c3c(NC(=O)C(=O)NC4CC4)ncnc32)[C@H](O)[C@@H]1O
solubility [1]: 17 µg/mL (≈ 38.9 µM) | IC50 (Adenosine kinase): 1.3 nM | inhibition in vivo at 20 mg/kg (Rattus norvegicus [2]): 17%

O=C(CNc1ncnc2c1c(-c1ccccc1)nn2[C@@H]1O[C@H](CO)[C@@H](O)[C@H]1O)Nc1ccccc1
solubility [1]: 7 µg/mL (≈ 14.7 µM) | IC50 (Adenosine kinase): 0.9 nM | inhibition in vivo at 20 mg/kg (Rattus norvegicus [2]): -10%
